# An excerpt weighted towards active compounds, which were near 3.7% of everything screened.
# hERG protect: compounds protecting human hERG from proarrhythmic drug block. Q12809. CHO-hERG, FluxOR thallium flux, dofetilide IC70 present. activation (rescue from dofetilide block), less the hit threshold, % at 10 µM. 310,000 compounds, 0.51% hits. AID 1511;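 active = activation above the mean of controls blocked by dofetilide plus 5 SD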;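 also: thallium influx through hERG after potassium depolarization seen as dye fluorescence rise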
# KCNK9 block: inhibitors of human KCNK9 two-pore domain potassium channel; Q9NPC2; HEK293 KCNK9, FluxOR thallium flux fluorescence; stronger effect = lower value; B-score at 10 µM; 310,000 compounds, 1.2% hits; AID 488922;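 active = ratio B-score over 3 SD below the library mean, with starting fluorescence within 5 SD of its mean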;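 also: negative B-score means less thallium flux so channel inhibition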
# KCNQ1 pot: potentiates or activates the human KCNQ1 potassium channel | AID 2648 | CHO-K1 KCNQ1, thallium flux FluxOR fluorescence; stronger effect = higher value | B-score at 10 µM | P51787 | 310,000 compounds, 0.35% hits;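 active = fluorescence ratio B-score, a plate-corrected score, at least three library SD, with initial intensity B-score within 5 SD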
#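 Assay system: stable KCNQ1 CHO-K1 line; medium: assay buffer, equal DMSO in all wells; timing: 90 min dye loading and 20 min compound exposure, both at room temperature; technique: kinetic FluxOR thallium fluorescence, 10-s 1-Hz baseline, 110-s post-stimulus read; read-out basis: B score of baseline-normalized fluorescence ratio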
# KCNQ1 block: blocks the human KCNQ1 potassium channel; P51787; CHO-K1 KCNQ1, FluxOR thallium flux fluorescence; stronger effect = higher value; B-score at 10 µM; 310,000 compounds, 1.3% hits;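 active = compounds whose thallium flux B-score, printed positive for inhibition, exceeds three library SD while starting fluorescence stays within three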;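 also: channel opened by potassium depolarization with thallium stimulus after 20 min compound exposure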
# Kir21 inh: inhibitors of mouse Kir2.1 inward-rectifier potassium channel | AID 1672 | HEK293-Kir2.1, FluxOR thallium flux fluorescence; stronger effect = lower value | 310,000 compounds, 0.85% hits | B-score at 10 µM | P35561;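 active = fluorescence ratio B-score at or below minus 3 SD of library scores, with starting-brightness B-score within 2 SD, cut at about -4.2 in these data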;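 also: channel flux triggered by added potassium and thallium sulfate stimulus; B-score of peak minus minimum fluorescence over baseline after thallium stimulus; more negative B-score means stronger Kir2.1 block with less thallium influx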
# KCNK3 block: human KCNK3 channel inhibition, primary screen. CHO-KCNK3 thallium flux, FluxOR fluorescence; stronger effect = lower value. B-score at 10 µM. 340,000 compounds, 0.84% hits;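 active = B-score under library mean minus 4 SD, starting fluorescence ratio at most library mean plus 5 SD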;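 also: more negative B-score means stronger inhibition of thallium flux through KCNK3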
# Target sequence (O14649 whole entry, looked up): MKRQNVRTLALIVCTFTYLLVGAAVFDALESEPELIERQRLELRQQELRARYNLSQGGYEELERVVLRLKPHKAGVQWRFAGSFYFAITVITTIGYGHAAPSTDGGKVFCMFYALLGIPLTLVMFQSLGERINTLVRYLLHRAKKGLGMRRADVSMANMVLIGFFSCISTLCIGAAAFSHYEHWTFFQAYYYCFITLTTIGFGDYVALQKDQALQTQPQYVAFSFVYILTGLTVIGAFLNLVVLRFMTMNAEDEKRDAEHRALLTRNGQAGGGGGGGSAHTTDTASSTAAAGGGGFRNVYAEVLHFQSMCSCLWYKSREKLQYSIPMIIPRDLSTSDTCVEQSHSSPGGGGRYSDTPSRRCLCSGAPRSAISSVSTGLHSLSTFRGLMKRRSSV
# KCNK9 block conf: confirmation of human KCNK9 potassium channel inhibitors; inhibition, % at 10 µM; 4,900 compounds, 43% hits; HEK293 KCNK9 cells, FluxOR thallium flux fluorescence; shares compounds with KCNK9 block;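 active = thallium signal inhibited by more than 5 SD of the compound-free buffer control wells, on both duplicate plates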;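 also: 0% = assay buffer control wells without compound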
# Kir21 sel: mouse Kir2.1 off-target activity of KCNK9 modulators | shares compounds with KCNK9 block | Kir2.1 cells, FluxOR thallium flux fluorescence | inhibition, % at 10 µM | 4,900 compounds, 4% hits;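 active = thallium signal drop more than 5 SD beyond the mean of the no-compound control wells, seen in both duplicate plates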;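 also: signal is fluorescence rise after thallium addition divided by baseline fluorescence; plate controls were assay buffer only for no effect and full block by chlorpromazine control for full effect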
# HEK293 Tl ctr: non-induced cell nonspecific activity of KCNK9 modulators; 4,900 compounds, 40% hits; shares compounds with KCNK9 block; non-induced KCNK9-HEK293, FluxOR thallium flux; inhibition, % at 10 µM;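 active = thallium signal drop beyond 5 SD of the untreated control mean, on both duplicate plates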;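 also: plate controls were buffer only IC0 wells for no effect and SID17386958 at its maximal inhibitory level for full effect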
# Numbers without * were called inactive; i = inactive; · = no result given.
SMILES,hERG protect,KCNK9 block,KCNQ1 pot,KCNQ1 block,Kir21 inh,KCNK3 block,KCNK9 block conf,Kir21 sel,HEK293 Tl ctr
Cc1c(NC(=S)NC(=O)c2ccccc2)c(=O)n(-c2ccccc2)n1C,-9.4,i,i,i,-0.38,i,·,·,·
CN(C)S(=O)(=O)c1cccc(CNCC2COc3ccccc3O2)c1 (centres undefined),-5.6,i,i,i,-2.36,i,·,·,·
O=C(C1=C[C@H](c2ccc(Br)cc2)C[C@H](OCCCCO)O1)N1CCN(Cc2ccccc2)CC1,-6.1,i,i,i,-0.58,i,i,i,i
CCc1nc(C)cn1S(=O)(=O)c1ccc2c(c1)OCCO2,·,·,·,·,·,i,·,·,·
O=C(O)CCN=CC1=C(O)CC(c2ccccc2)CC1=O (centres undefined),-3.0,i,i,i,0.01,i,·,·,·
O=C(Nc1cccc(Cl)c1N1CCCC1)c1ccc(Br)o1,-16.2,-9.34*,i,i,-2.71,i,27.5%*,i,32.0%*
CCOC(=O)C1=C(CC)Nc2ccccc2N=C1NC(=O)CCNC(C)=O,-4.2,i,i,i,-0.01,i,·,·,·
CCOc1cc(C(=O)Nc2cc3c(cc2N2CCOCC2)n(C)c(=O)n3C)cc(OCC)c1OCC,-2.6,i,i,i,2.36,i,·,·,·
COc1ccc2c(c1)c(C(=O)N/N=C/c1cn(C)c3ccccc13)c(C)n2C,-17.2,-9.43*,i,i,-0.75,i,i,i,i
CCC1CCCCN1C(=O)CCC(=O)Nc1nnc(C(F)(F)F)s1 (centres undefined),-5.8,i,i,i,-0.67,i,·,·,·
O=C(Nc1ccccc1)OCCCc1ccccc1,-8.4,i,i,i,1.41,i,i,i,i
CC1CCC(C(C)C)C(OC(=O)COC(=O)c2ccc(N)cc2)C1 (centres undefined),-3.0,i,i,i,0.59,i,i,i,i
C=CCc1ccc(O)c(-c2cc(CC=C)ccc2O)c1,-11.8,-16.5*,i,i,-4.11,i,61.5%*,i,i
O=C(CNC1CCCCCC1)Nc1ccccc1N1CCCCC1,-4.0,i,i,i,-2.76,i,·,·,·
CCOc1ccc2nc(SCC(=O)N3CCCc4ccccc43)sc2c1,-7.5,i,i,i,0.74,i,·,·,·
Nc1[nH]n2c(=O)c3c(nc2c1N=Nc1ccc(Cl)cc1)CCCC3,-6.8,-9.62*,i,i,-0.1,i,39.0%*,i,i
CCCNC(=O)c1ccc2snnc2c1,·,·,·,·,·,i,·,·,·
COc1cc(OC)c2ccc(=O)oc2c1C(CCN1CCN(c2ccccc2)CC1)c1ccc(N(C)C)cc1 (centres undefined),-13.7,i,i,i,1.23,i,i,i,i
OC(C1=CC(=Cc2ccncc2)c2ccccc21)c1ccncc1 (centres undefined),·,·,·,·,·,i,·,·,·
Cc1ccccc1NC(=O)C(c1ccccc1)C1CCCC1 (centres undefined),-11.4,i,i,i,0.21,i,·,·,·
CC1CCCN(C(=O)c2ccc(Cl)c(S(=O)(=O)N3CCCCCC3)c2)C1 (centres undefined),·,·,·,·,·,i,·,·,·
N#Cc1ccccc1CSc1nc(N2CCCCC2)nc(N2CCCCC2)n1,-10.6,i,i,i,-0.87,i,i,i,i
Cc1cc(NC(=O)CSc2nc3cc(Cl)ccc3s2)no1,-2.1,i,i,i,-0.41,i,·,·,·
CC1CN(c2nc3ccccc3cc2-c2ccccc2)CC(C)O1 (centres undefined),-11.2,i,i,i,-0.34,i,i,i,i
Cc1ccc(NC(=O)CCCc2nc3ccccc3c(=O)[nH]2)c(Cl)c1,·,·,·,·,·,i,·,·,·
SMILES,hERG protect,KCNK9 block,KCNQ1 pot,KCNQ1 block,Kir21 inh,KCNK3 block,KCNK9 block conf,Kir21 sel,HEK293 Tl ctr
CC1CCN(c2ccccc2NC(=O)c2cc([N+](=O)[O-])ccc2N2CCOCC2)CC1,-12.6,-9.82*,i,8*,1.29,i,30.5%*,i,30.0%*
CCn1c(SCC(=O)Nc2nccs2)nnc1-c1cc2cccc(OC)c2o1,-5.6,i,i,i,-1.95,i,·,·,·
CN(C)CCN(C(=O)C1CCN(S(=O)(=O)c2cccs2)CC1)c1nc2ccccc2s1,-14.5,i,i,i,-0.71,i,·,·,·
COc1ccccc1CN(Cc1cc2cc(C)ccc2[nH]c1=O)Cc1nnnn1Cc1ccco1,-6.7,-8.7*,i,i,-1.68,i,i,i,36.0%*
CCOC(=O)c1cc(-c2ccccc2)sc1NC(=O)C(C)Sc1nnnn1C (centres undefined),-14.2,-16.9*,i,i,0.16,i,61.0%*,i,36.5%*
CC(C)CN(C(=O)C1CCC1)c1c(N)n(Cc2ccccc2)c(=O)[nH]c1=O,·,·,·,·,·,i,·,·,·
CCCCCCCc1c(C#N)c(N)[nH]c(=S)c1C#N,-18.9,i,i,7*,0.1,i,i,i,i
CCN(CCCNC(=O)CCn1c(=S)[nH]c2cc3c(cc2c1=O)OCO3)c1cccc(C)c1,-0.9,i,i,i,2.62,i,·,·,·
O=C(NNC(=S)Nc1cccc(C(F)(F)F)c1)c1ccc(Cl)cc1Cl,-6.6,i,i,8*,-0.61,i,i,i,i
Cc1ccc2sc(N(CCN(C)C)C(=O)c3ccc4ccccc4c3)nc2c1C,-11.8,i,i,i,0.72,i,i,i,i
COCCCNC(=O)CSc1nc2ccccc2c(=O)n1CCCN1CCCCC1,-1.4,i,i,i,-1.53,i,·,·,·
O=C(NC12CC3CC(CC(C3)C1)C2)c1cc(F)c(F)c(F)c1F,-1.4,i,i,i,-0.62,i,i,i,i
Cc1nn(CC(=O)Nc2ccc3c(c2)CCC3)c(C)c1[N+](=O)[O-],·,·,·,·,·,i,·,·,·
S=C(Nc1cc(Cl)ccc1Oc1ccccc1)N1CCN(c2ccccn2)CC1,-8.4,i,i,i,-0.04,i,·,·,·
O=C(Nc1cccc(Cl)c1N1CCCC1)c1ccc([N+](=O)[O-])o1,-5.4,-10*,i,i,0.81,i,34.0%*,i,28.5%*

# Screens deposited in PubChem BioAssay by Johns Hopkins Ion Channel Center.
